# According to ChEMBL document CHEMBL1629694, “Inhibition of dengue virus RNA synthesis by an adenosine nucleoside” (Antimicrob Agents Chemother, 2010):
# Activity calls are given as the source filed them. No cut-off for these calls is given here.
# Columns and labels:
# dengue virus type 2 [1] = assay: Antiviral activity against at 0.3 MOI Dengue virus 2 infected in human A549 cells assessed as level of E protein after 48 hrs by ELISA; type: functional, organism-based; settings: A549, 48 h
# How it was run: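 CFI assay: A549 cells (2 × 10^4/well) seeded and infected the next day with DENV-2 at MOI 0.3 for 1 h, compound added to the inoculum. Medium then replaced with fresh medium containing compound. Cells methanol-fixed on day 2 p.i. E protein detected by ELISA (mAb 4G2, HRP anti-mouse IgG). EC50 from nonlinear regression.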
# [2] = Cytotoxicity against human A549 cells assessed as intracellular ATP level by Celltiter-Glo luminescent assay; type: cell-based
# dengue virus type 2 [3] = assay: Antiviral activity against at 1 MOI of Dengue virus 2 infected in hamster BHK21 cells assessed as decrease in viral RNA synthesis at 3 uM after 2 to 4 hrs post-transfection by luciferase reporter gene assay; type: functional, organism-based; settings: BHK-21, 1 M
# How it was run: (§1)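 DENV-2 luciferase replicon RNA (10 μg) electroporated into 8 × 10^6 BHK-21 cells, then seeded at 3.2 × 10^5/well. Cells incubated immediately with 1 or 3 μM compound, with 0.9% DMSO (final) as control. Luciferase measured at 2–4 h (translation of input RNA) and at 24 and 35 h p.t. (RNA synthesis).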
# dengue virus type 2 [4] = assay: Antiviral activity against at 1 MOI of Dengue virus 2 infected in hamster BHK21 cells assessed as decrease in viral NS3 protein expression at 1 uM after 24 hrs post-transfection by […]; type: functional, organism-based; settings: BHK-21, 1 M
# How it was run: (§2)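 Replicon-electroporated BHK-21 cells treated immediately with 1 or 3 μM compound, with 0.9% DMSO control. Cells lysed at 24 and 35 h p.t. NS3 detected by Western blot with in-house rabbit anti-NS3 (1:5,000). γ-Tubulin (1:1,000) served as reference, with HRP secondary antibodies (1:8,000).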
# [5] = Cytotoxicity against hamster BHK21 cells assessed as intracellular ATP level upto 100 uM by Celltiter-Glo luminescent assay; type: cell-based, Mesocricetus auratus; settings: bhk-21
# How it was run: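 CC50 estimated from intracellular ATP by CellTiter-Glo luminescence. BHK-21 cells were tested up to 100 μM.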
# dengue virus type 2 [6] = assay: Antiviral activity against 3x10^7 PFU Dengue virus 2 D2S10 infected in alpha/beta interferon and INFgamma receptor deficient AG129 mouse assessed as protection against lethal virus challenge at 75 mg/kg, po treated 12 hrs postinfection by HPLC; type: functional, organism-based; design: dose 75 mg/kg
# How it was run: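 AG129 mice infected intravenously with 3 × 10^7 PFU of mouse-adapted DENV-2 strain D2S10. A single 75 mg/kg dose given at 12 h postinfection. Read-out was survival after the lethal challenge.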
# dengue virus type 2 [7] = assay: Selectivity ratio of EC50 for Dengue virus 2 infected in human HEK293 cells in presence of siRNA targeting adenosine kinase to EC50 for Dengue virus 2 infected in human HEK293 cells in absence of siRNA targeting adenosine kinase; type: functional
# How it was run: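 siRNA pools (10 pmol, four siRNAs against adenosine kinase or deoxycytidine kinase) reverse-transfected with RNAiMax into HEK-293 cells carrying a DENV-2 luciferase replicon (2 × 10^4/well). After 24 h at 37°C, graded compound concentrations were added. Renilla luciferase was read 3 days later. EC50s were compared with and without siRNA.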
# dengue virus type 2 [8] = assay: Antiviral activity against at 1 MOI of Dengue virus 2 infected in hamster BHK21 cells assessed as decrease in viral RNA synthesis at 1 uM after 2 to 4 hrs post-transfection by luciferase reporter gene assay; type: functional, organism-based; settings: BHK-21, 1 M; how it was run: as §1
# dengue virus type 2 [9] = assay: Antiviral activity against at 1 MOI of Dengue virus 2 infected in hamster BHK21 cells assessed as viral titer after 48 hrs postinfection by plaque assay; type: functional, organism-based; settings: BHK-21, 1 M
# dengue virus type 2 [10] = assay: Antiviral activity against Dengue virus 2 TSVO1 infected in alpha/beta interferon and INFgamma receptor deficient AG129 mouse assessed as decrease in viral load treated 12 hrs postinfection measured after 3 days of infection […]; type: functional, organism-based
# Plasma = assay: Drug uptake in rat plasma at 25 mg/kg, po by […]; type: ADME, organism-based; design: dose 25 mg/kg, route oral; settings: in vivo
# How it was run: (§3)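 Male Han-Wistar rats given 14C-labeled compound (label at adenine C-2) as a single intravenous 5 mg/kg or oral 25 mg/kg dose. Plasma and blood pellets sampled over time; pellets first taken up in 2 volumes of pH 2.5 ammonium formate/0.1% formic acid. Extraction in ice-cold acetonitrile (3:1). Metabolites profiled by HPLC with off-line radioactivity detection and identified by MS.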
# dengue virus type 2 [11] = assay: Antiviral activity against Dengue virus 2 infected in human A549 cells assessed as level of E protein production up to 20 uM by ELISA in presence of 0.2 uM adenosine kinase inhibitor iodotubercidin; type: functional, organism-based
# How it was run: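 CFI assay in A549 cells with iodotubercidin at 0.2 μM and test compound up to 20 μM. Cells infected with DENV-2 at MOI 0.3 for 1 h with compound in the inoculum, then refed with compound-containing medium. Methanol fixation on day 2 p.i. E protein read by 4G2/HRP ELISA.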
# Blood [12] = assay: Drug uptake in rat blood assessed as mono-derivatives of compound level at 25 mg/kg, po by […]; type: ADME, organism-based; design: dose 25 mg/kg, route oral; settings: in vivo; how it was run: as §3
# dengue virus type 2 [13] = assay: Antiviral activity against at 1 MOI of Dengue virus 2 infected in hamster BHK21 cells assessed as decrease in viral RNA synthesis at 1 uM after 35 hrs post-transfection by luciferase reporter gene assay; type: functional, organism-based; settings: BHK-21, 1 M; how it was run: as §1
# dengue virus type 2 [14] = assay: Antiviral activity against at 0.3 MOI of Dengue virus 2 infected in hamster BHK21 cells assessed as reduction in viral titer at 6 uM after 48 hrs postinfection; type: functional, organism-based; settings: BHK-21, 0.3 M
# How it was run: (§4)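 BHK-21 cells infected with DENV-2 at MOI 0.3 and treated immediately with graded compound concentrations. Viral titers in culture fluid determined at 48 h p.i.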
# dengue virus type 2 [15] = assay: Antiviral activity against at 1 MOI of Dengue virus 2 infected in hamster BHK21 cells assessed as decrease in viral NS3 protein expression at 1 uM after 35 hrs post-transfection by […]; type: functional, organism-based; settings: BHK-21, 1 M; how it was run: as §2
# dengue virus type 2 [16] = assay: Antiviral activity against at 1 MOI of Dengue virus 2 infected in hamster BHK21 cells assessed as decrease in viral NS3 protein expression at 3 uM after 35 hrs post-transfection by […]; type: functional, organism-based; settings: BHK-21, 1 M; how it was run: as §2
# dengue virus type 2 [17] = assay: Antiviral activity against Dengue virus 2 TSVO1 infected in alpha/beta interferon and INFgamma receptor deficient AG129 mouse assessed as […] at 150 mg/kg, po 12 hrs postinfection measured after 3 days of infection […]; type: functional, organism-based; design: dose 150 mg/kg
# dengue virus type 2 [18] = assay: Antiviral activity against Dengue virus 2 infected in human HEK293 cells assessed as level of viral titer after 48 hrs by luciferase reporter gene assay in presence of siRNA targeting deoxycytidine kinase; type: functional, organism-based
# Blood [19] = assay: Drug uptake in rat blood assessed as tri-derivatives of compound level at 25 mg/kg, po by […]; type: ADME, organism-based; design: dose 25 mg/kg, route oral; settings: in vivo; how it was run: as §3
# dengue virus type 2 [20] = assay: Antiviral activity against at 1 MOI of Dengue virus 2 infected in hamster BHK21 cells assessed as decrease in viral RNA synthesis at 3 uM after 24 hrs post-transfection by luciferase reporter gene assay; type: functional, organism-based; settings: BHK-21, 1 M; how it was run: as §1
# dengue virus type 2 [21] = assay: Antiviral activity against at 0.3 MOI of Dengue virus 2 infected in hamster BHK21 cells assessed as reduction in viral titer after 48 hrs postinfection; type: functional, organism-based; how it was run: as §4
# dengue virus type 2 [22] = assay: Antiviral activity against at 1 MOI of Dengue virus 2 infected in hamster BHK21 cells assessed as decrease in viral NS3 protein expression at 3 uM after 24 hrs post-transfection by […]; type: functional, organism-based; settings: BHK-21, 1 M; how it was run: as §2
# dengue virus type 2 [23] = assay: Antiviral activity against Dengue virus 2 TSVO1 infected in alpha/beta interferon and INFgamma receptor deficient AG129 mouse assessed as decrease in viral load at 300 mg/kg, po 12 hrs postinfection […]; type: functional, organism-based; design: dose 300 mg/kg
# dengue virus type 2 [24] = assay: Antiviral activity against at 1 MOI of Dengue virus 2 infected in hamster BHK21 cells assessed as decrease in viral RNA synthesis at 3 uM after 35 hrs post-transfection by luciferase reporter gene assay; type: functional, organism-based; settings: BHK-21, 1 M; how it was run: as §1
# dengue virus type 2 [25] = assay: Antiviral activity against Dengue virus 2 infected in human HEK293 cells assessed as level of viral titer after 48 hrs by luciferase reporter gene assay in presence of siRNA targeting adenosine kinase; type: functional, organism-based; settings: HEK293, 48 h
# Blood [26] = assay: Drug uptake in rat blood assessed as di-derivatives of compound level at 25 mg/kg, po by […]; type: ADME, organism-based; design: dose 25 mg/kg, route oral; settings: in vivo; how it was run: as §3
# dengue virus type 2 [27] = assay: Antiviral activity against at 1 MOI of Dengue virus 2 infected in hamster BHK21 cells assessed as decrease in viral RNA synthesis at 1 uM after 24 hrs post-transfection by luciferase reporter gene assay; type: functional, organism-based; settings: BHK-21, 1 M; how it was run: as §1
compound,measurement,setting,value
C=C[C@@]1(O)[C@H](O)[C@@H](CO)O[C@H]1n1cnc2c(N)ncnc21,EC50,dengue virus type 2 [1],> 50 µM
same,CC50,[2],> 59 µM
CC[C@@]1(O)[C@H](O)[C@@H](CO)O[C@H]1n1cnc2c(N)ncnc21,EC50,dengue virus type 2 [1],> 100 µM
same,CC50,[2],> 100 µM
CC#C[C@@]1(O)[C@H](O)[C@@H](CO)O[C@H]1n1cnc2c(N)ncnc21,EC50,dengue virus type 2 [1],> 100 µM
same,CC50,[2],> 100 µM
C#C[C@@]1(O)[C@H](O)[C@@H](CO)O[C@H]1n1cc(C#N)c2c(N)ncnc21,EC50,dengue virus type 2 [1],3.1 µM
same,CC50,[2],> 100 µM
C#C[C@@]1(O)[C@H](O)[C@@H](CO)O[C@H]1n1cc(C(N)=O)c2c(N)ncnc21,EC50,dengue virus type 2 [1],2 µM
same,CC50,[2],62 µM
C#C[C@@]1(O)[C@H](O)[C@@H](CO)O[C@H]1n1ccc2c(N)ncnc21,Activity,dengue virus type 2 [3],inactive
same,Activity,dengue virus type 2 [4],Active
same,Activity,[5],Non-toxic
same,Activity,dengue virus type 2 [6],Active
same,EC50,dengue virus type 2 [1],0.7 µM
same,Selectivity ratio,dengue virus type 2 [7],11
same,Activity,dengue virus type 2 [8],inactive
same,Activity,dengue virus type 2 [9],Active
same,Activity,dengue virus type 2 [10],Active
same,Drug uptake,Plasma,Active
same,Activity,dengue virus type 2 [11],inactive
same,Drug uptake,Blood [12],Active
same,CC50,[2],> 100 µM
same,Activity,dengue virus type 2 [13],Active
same,Activity,dengue virus type 2 [14],Active
same,Activity,dengue virus type 2 [15],Active
same,Activity,dengue virus type 2 [16],Active
same,Activity,dengue virus type 2 [17],inactive
same,Activity,dengue virus type 2 [18],Active
same,Drug uptake,Blood [19],Active
same,Activity,dengue virus type 2 [20],Active
same,Activity,"dengue virus type 2 [21]; BHK-21, 0.3 M",Dose-dependent effect
same,EC50,"dengue virus type 2 [21]; BHK-21, 48 h",0.7 µM
same,Activity,dengue virus type 2 [22],Active
same,Activity,dengue virus type 2 [23],inactive
same,Activity,dengue virus type 2 [24],Active
same,EC50,dengue virus type 2 [25],9.2 µM
same,Drug uptake,Blood [26],Active
same,Activity,dengue virus type 2 [27],Active
C[C@@]1(O)[C@H](O)[C@@H](CO)O[C@H]1n1cnc2c(N)ncnc21,EC50,dengue virus type 2 [1],1.12 µM
same,CC50,[2],> 50 µM
C#C[C@@]1(O)[C@H](O)[C@@H](CO)O[C@H]1n1cnc2c(N)ncnc21,EC50,dengue virus type 2 [1],1.41 µM
same,CC50,[2],40 µM
C#C[C@@]1(O)[C@H](O)[C@@H](CO)O[C@H]1n1ccc(N)nc1=O [2'-ETHYNYL-D-CYTIDINE],EC50,dengue virus type 2 [1],> 100 µM
same,CC50,[2],> 100 µM
C#C[C@@]1(O)[C@H](O)[C@@H](CO)O[C@H]1n1cc(F)c2c(N)ncnc21,EC50,dengue virus type 2 [1],0.42 µM
same,CC50,[2],44 µM
C#C[C@@]1(O)[C@H](O)[C@@H](CO)O[C@H]1n1cnc2c(=O)[nH]c(N)nc21,EC50,dengue virus type 2 [1],> 100 µM
same,CC50,[2],> 100 µM
